Source: PubChem
Mot1-301 SUMO = SUMOylation pathway inhibition by Mot1-301 growth rescue; S. cerevisiae Mot1-301 growth rescue, ATP luminescence, 38.5C; percent above DMSO median, 100 means doubled; growth rescue, % at 18.8 µM; 320,000 tested, 1% active; AID 2716;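 active means every valid replicate shows activation above 250% relative to neutral control wells; inactive means the rest, any valid replicate at or below 250%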;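 further: OY570 slx delta 5 strain wells were the positive control but not used for scaling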
KCNQ1 block = blocks the human KCNQ1 potassium channel; P51787; B-score at 10 µM; CHO-K1 KCNQ1, FluxOR thallium flux fluorescence; stronger effect = higher value; 310,000 tested, 1.3% active;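 active means compounds whose thallium flux B-score, printed positive for inhibition, exceeds three library SD while starting fluorescence stays within three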;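 further: channel opened by potassium depolarization with thallium stimulus after 20 min compound exposure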
AI-2 QS modul = Vibrio harveyi AI-2 quorum sensing modulation; Vibrio harveyi JMH597 AI-2 luminescence/OD600 ratio, 9 h; stronger effect = lower value; strain lacks LuxN and CqsS sensors; 0 = neutral-control median; activity change, % at 7.5 µM; 300,000 tested, 0.4% active; AID 2094; in the data active means activity change below about -75%, passing the limit was not always enough; inconclusive means no clear call, values can overlap the other calls;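 further: luminescence divided by OD600 gain over 9 h not by final OD600 alone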
hERG protect = compounds protecting human hERG from proarrhythmic drug block; activation (rescue from dofetilide block), less the hit threshold, % at 10 µM; CHO-hERG, FluxOR thallium flux, dofetilide IC70 present; 310,000 tested, 0.51% active; Q12809;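 active means activation above the mean of controls blocked by dofetilide plus 5 SD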;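 further: thallium influx through hERG after potassium depolarization seen as dye fluorescence rise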
KCNQ1 act = human KCNQ1 channel potentiation or activation | CHO-K1 KCNQ1, thallium flux FluxOR fluorescence; stronger effect = higher value | B-score at 10 µM | P51787 | 310,000 tested, 0.35% active;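 active means fluorescence ratio B-score, a plate-corrected score, at least three library SD, with initial intensity B-score within 5 SD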
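Assay system: CHO-K1 cells stably expressing KCNQ1. Medium: assay buffer for compound exposure, DMSO matched across wells. Timing: 37 °C overnight plating, 90-min dark dye load, 20-min compound pretreatment. Signal: kinetic FluxOR fluorescence, 10 s baseline plus 110 s post-stimulus.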
Cl transport mod = modulators of human KCC2 chloride dependent transport; KCC2 cells, thallium flux FluoZin-2 fluorescence; B-score of Tl+ flux slope (higher = more flux/activation; lower = inhibition) at 10 µM; 190,000 tested, 2.2% active;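 active means thallium flux slope and its plate-corrected score both differing from the plate sample mean at a set confidence after two filtering rounds, in either direction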;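 further: slope of fluorescence scaled to starting intensity during 10 to 20 s after thallium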
Target sequence (Q9H2X9 whole entry, looked up): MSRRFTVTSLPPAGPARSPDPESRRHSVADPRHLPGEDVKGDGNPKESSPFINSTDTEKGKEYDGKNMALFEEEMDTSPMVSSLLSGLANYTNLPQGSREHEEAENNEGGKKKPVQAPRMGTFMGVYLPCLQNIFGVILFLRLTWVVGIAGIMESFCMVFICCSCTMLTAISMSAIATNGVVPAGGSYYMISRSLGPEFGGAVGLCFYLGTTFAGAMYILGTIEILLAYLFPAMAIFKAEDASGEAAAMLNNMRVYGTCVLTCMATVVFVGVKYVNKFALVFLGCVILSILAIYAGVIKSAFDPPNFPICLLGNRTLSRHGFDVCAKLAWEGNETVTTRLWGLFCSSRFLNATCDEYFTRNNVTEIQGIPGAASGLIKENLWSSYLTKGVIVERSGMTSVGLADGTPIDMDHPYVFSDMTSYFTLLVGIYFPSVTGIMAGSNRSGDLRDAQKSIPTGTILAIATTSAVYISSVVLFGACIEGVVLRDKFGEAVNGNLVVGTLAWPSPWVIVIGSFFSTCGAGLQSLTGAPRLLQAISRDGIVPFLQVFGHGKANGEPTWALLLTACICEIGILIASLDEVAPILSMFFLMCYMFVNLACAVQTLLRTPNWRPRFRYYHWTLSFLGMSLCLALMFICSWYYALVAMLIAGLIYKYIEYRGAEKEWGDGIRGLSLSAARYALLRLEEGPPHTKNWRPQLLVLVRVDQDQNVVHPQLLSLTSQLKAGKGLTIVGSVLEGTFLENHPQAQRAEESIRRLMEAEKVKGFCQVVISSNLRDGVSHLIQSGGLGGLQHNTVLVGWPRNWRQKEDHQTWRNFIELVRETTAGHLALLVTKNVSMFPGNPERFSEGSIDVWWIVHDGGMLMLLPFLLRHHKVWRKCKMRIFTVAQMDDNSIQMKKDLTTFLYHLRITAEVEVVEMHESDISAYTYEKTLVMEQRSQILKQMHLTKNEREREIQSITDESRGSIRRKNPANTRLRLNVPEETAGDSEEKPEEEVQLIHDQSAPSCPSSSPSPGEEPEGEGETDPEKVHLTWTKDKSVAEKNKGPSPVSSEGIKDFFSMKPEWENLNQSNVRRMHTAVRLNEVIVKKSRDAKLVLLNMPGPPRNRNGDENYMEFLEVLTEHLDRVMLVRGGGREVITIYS
* marks the source's active call; other numbers are inactive results; i = inactive; ? = inconclusive; . = no result shown. This is a sample that favours compounds with a hit; in the whole collection about 4.2% have one here.

SMILES	Mot1-301 SUMO	KCNQ1 block	AI-2 QS modul	hERG protect	KCNQ1 act	Cl transport mod
COc1ccc(Cc2nnc(NC(=O)c3ccco3)s2)cc1OC	-4	i	20	-15	i	-0.31
Clc1ccccc1/C=C/c1nc(-c2cccnc2)no1	-22	i	-66	-7	i	0.75
O=C(N/N=C/c1cccc(Br)c1)C1CC(=O)N(c2ccccc2)C1 (stereo not drawn)	106	i	24	-7	i	.
O=C(NCc1ccccc1Cl)c1nnc(CS(=O)(=O)c2ccccc2)o1	7	i	25	-7	i	.
Cn1c(Sc2ccccc2Cl)c(C=O)c2ccccc21	-4	11*	14	-13	i	.
CCC(=O)N(C)CCc1cc2c(c(OC)c1/C=N/NC(=O)c1ccc(Br)cc1)OCO2	30	i	23	-15	i	-1.5
Clc1ccc2c(c1)C(N1CCNCC1)Cc1ccccc1S2 (stereo not drawn)	-13	6*	.	-23	i	0.049
O=C(NCc1cccnc1)c1ccc(COc2cccc3ccccc23)o1	9	i	24	-3	i	-2.4
COc1ccc(C(=O)N/N=C/c2sc3ccccc3c2O)cc1	-9	i	-92*	-11	i	0.32
Cc1ccc(/C(=N\O)c2oc3c(C)c4oc(=O)cc(C)c4cc3c2C)cc1	-9	8*	26	-6	i	0.52
Cc1ccc(C(C)NC(=O)c2cccs2)cc1C (stereo not drawn)	-5	i	16	5.2*	i	.
FC(F)Oc1ccc(NC(=S)NCc2ccccc2)cc1Cl	9	i	-3	-11	i	-0.031
Nc1cc(=O)[nH]c(SCC(=O)Nc2cccc(Cl)c2Cl)n1	-1	i	16	-2	i	-0.8
Cc1ccc(-c2c3c([nH]c(=S)c2C#N)CCCC3)o1	0	i	17	0	i	24*
CCOC(=O)c1c(NC(=O)C(C)NCc2ccco2)sc2c1CCC(C)C2 (stereo not drawn)	4	6*	-9	-11	i	0.38
CN(C)c1cc(N/N=C\c2ccccc2)nc(N(C)C)n1	-8	i	-25	-17	i	0.54
Cc1[nH]n(-c2ccccc2)c(=O)c1/C=N/N1CCOCC1	-7	i	6	-11	i	0.69
CCOc1ccc(NC(=O)CN(C)C(=O)c2sc3ccccc3c2Cl)cc1OCC	0	i	3	-15	i	.
CCn1cc(C(=O)NCC(OC)OC)c(=O)c2cc(S(=O)(=O)N3CCCC3)ccc21	15	i	15	-3	i	.
NCCNc1ccc(C(=O)N2c3ccccc3Sc3ccccc32)cc1[N+](=O)[O-]	-13	8*	14	-31	i	.
CCCC(=O)N/C(N)=N/c1nc(C)c2cc(C)ccc2n1	86	i	12	-5	i	-1.3
Cc1nn(Cc2c(F)c(F)c(F)c(F)c2F)c(C)c1NC(=O)c1nn(C)c(C)c1Br	4	i	16	-8	i	.
CCOC(=O)c1sc(NC(=O)c2cc(-c3ccccc3)nc3ccccc23)c(C#N)c1C	-20	8*	-4	-35	i	.
CCn1c(=O)c(C(=O)NNC(=O)c2ccccc2)c(O)c2ccccc21	20	i	7	-6	i	.
Cc1ccc(C(C#N)c2ccc(C(=O)c3ccc(F)cc3)cc2)cc1 (stereo not drawn)	4	13*	10	-14	i	-0.095
SMILES	Mot1-301 SUMO	KCNQ1 block	AI-2 QS modul	hERG protect	KCNQ1 act	Cl transport mod
CCCc1ccccc1OCCNC(=O)c1cc(=O)n(C)c(=O)n1C	103	i	41	-12	i	.
Cc1cc(C)cc(-n2c(C)cc(/C=N\NC(=O)COc3cccc4cccnc34)c2C)c1	5	7*	31	-10	i	0.058
CCCCn1c(Cn2nc(C(=O)O)c3ccccc3c2=O)nc2cc(S(N)(=O)=O)ccc21	19	i	14	-12	i	.
Cn1c(=O)c(Nc2ccc(Cl)cc2)c2c3c(cccc31)C(=O)c1ccccc1-2	2	9*	22	-8	i	i
Oc1c(Br)cc(Br)cc1/C=N/c1nc2c(s1)CCCC2	30	i	-16	-28	13*	.
Cc1nc2ccccc2n1Cc1ccc(Br)cc1	-21	6*	18	-14	i	.
S=c1[nH]nc(-c2cc3c(s2)-c2ccccc2CC3)o1	168	i	44	134*	71*	95*
Cc1ccc(C(=O)Nc2cccc(C(F)(F)F)c2)cc1NC(=O)c1csc(-c2ccncc2)n1	1	i	12	-9	i	-0.15
CS(=O)(=O)Nc1nc2n(n1)C(c1ccccc1)C=C(c1ccc(Br)cc1)N2 (stereo not drawn)	3	12*	21	-17	i	.
C=CCN(CC=C)CCOc1ccc2ccccc2c1	24	i	0	-13	i	0.046
CC1(C)CC(=O)C2=C(C1)OC1=C(C(=O)CC(C)(C)C1)C2c1ccc(O)c([N+](=O)[O-])c1	-16	i	12	-7	i	0.0044
CC(C)Cn1c(N)c(C(=O)COC(=O)/C=C/c2ccccc2)c(=O)n(C)c1=O	-12	i	9	-22	i	.
COc1ccc(CC(=O)N2CCN(c3ccccc3F)CC2)cc1OC	2	i	.	-4	i	.
C=CCn1c(C)cc(-c2csc(NCC)n2)c1C	22	6*	2	-12	i	0.24
O=C(CNC(=S)NC(=O)c1ccco1)c1ccccc1	7	i	-6	-6	i	5.5*
CCCCC1CN2CCc3c([nH]c4ccccc34)C2(C)C1 (stereo not drawn)	7	i	19	-15	i	.
O=C(c1ccc(OCCN2CCCCC2)cc1)c1c(-c2ccc(O)cc2)sc2cc(O)ccc12	6	9*	11	-29	i	.
CC(C(=O)N1CCCC1)N1CCN(c2ccccc2O)CC1 (stereo not drawn)	-5	i	31	11*	i	1.6
Cc1ccn(C(=O)c2ccc(NC(=O)CC(C)C)cc2)n1	-11	i	22	-9	i	0.49
Cc1nn(-c2ccccc2)c(N2CCCC2)c1/C=N/NC(=O)c1cccc(S(=O)(=O)Nc2ccc(Cl)cc2)c1	.	7*	41	-2	i	0.12
S=c1[nH]nc(-c2c[nH]c3ccccc23)o1	-2	i	0	-5	i	.
